Experimental data taken from the array DNA melting data of Ke et al. (doi:10.1101/2024.01.08.574731).

Experiments:
[1] = folding enthalpy; higher = less favourable; fluorescence melt of hairpins on a sequencing array, two-state fit; details: sodium 0.088 M
Outline: (§1)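 Library hairpins on a sequenced MiSeq flow cell carried annealed Cy3 and quencher oligos, and their Cy3 fluorescence was imaged in 50 mM Na-HEPES pH 8.0 with 25 mM NaCl, in 2.5 °C steps up to 60 °C. Signals were normalised to Cy3 before quenching and to control constructs. Melting temperature and folding enthalpy were obtained from bootstrapped two-state fits, combined by inverse-variance weighting across four replicates, and the fitted temperatures were then raised by 9.35 °C to match UV melts.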

[2] = melting temperature; fluorescence melt of hairpins on a sequencing array, two-state fit, raised by 9.35 °C to match UV melts; details: sodium 0.088 M
Outline: as §1

| Sequence | folding enthalpy [1] | Tm [2] |
| --- | --- | --- |
| GGTCTACGAAAGTAAACC (((.(((....))).))) | -26.2 kcal/mol | 39.3 °C |
| GGTACTGGAAACGGTACC (((((.(....).))))) | -40.9 kcal/mol | 50.4 °C |
| GTACACGCGAAAGCGTAC (((..(((....)))))) | -8.06 kcal/mol | 35.5 °C |
| GCAGGTCGAAAGACTGC (((.(((....)))))) | -29.8 kcal/mol | 55.9 °C |
| GTAGCCGAAAGGCGATAC ((((((....)))..))) | -9.43 kcal/mol | 41.3 °C |
| GATTAGCGAAAGCTATC (((.(((....)))))) | -12.5 kcal/mol | 34.7 °C |
| GCATAGGGAAACTTGTGC (((.(.(....).).))) | -13 kcal/mol | 29.9 °C |
| GTTTCTCGAAAGAGTAAC (((.(((....))).))) | -26.7 kcal/mol | 38 °C |
| CGCCCCGGAAACGGTGCG (((.(((....))).))) | -49.4 kcal/mol | 53.9 °C |
| GCTTGAGGAAACTCGAGC (((.(((....))).))) | -41.5 kcal/mol | 51.5 °C |
| GCGCAACCGAAAGGTCGC (((..(((....)))))) | -23.9 kcal/mol | 55 °C |
| GTTTTCGAAAGAAAAAAC ((((((....)))..))) | -11.1 kcal/mol | 29.8 °C |
| GCATTGGGAAACTAATGC (((((.(....).))))) | -32.6 kcal/mol | 46.7 °C |
| GAGATCCCGAAAGGGCTC (((..(((....)))))) | -12 kcal/mol | 34.9 °C |
| GCAGAGCGAAAGCCCCGC ((.(.((....)).).)) | -10.1 kcal/mol | 36.9 °C |
| GTTGGCGAAAGCCCCAAC ((((((....)))..))) | -6.64 kcal/mol | 22.5 °C |
| GCTCCTCGAAAGAGTAGC (((.(((....))).))) | -32.1 kcal/mol | 45.5 °C |
| GCTAGCGCGAAAGCGAGC (((..(((....)))))) | -12.9 kcal/mol | 44.9 °C |
| GATCACGTCGTGATC ((((((...)))))) | -40.5 kcal/mol | 61.1 °C |
| GCGATCGGAAACGGTCGC ((((.((....)).)))) | -39.1 kcal/mol | 66.8 °C |
| GGAGTGCGAAAGCAATCC (((.(((....))).))) | -35.7 kcal/mol | 60.1 °C |
| GATCCCATTGGGGATC ((((((....)))))) | -38.2 kcal/mol | 62.1 °C |
| GAATGCGGAAACACATTC (((((.(....).))))) | -32.6 kcal/mol | 39.8 °C |

| Sequence | folding enthalpy [1] | Tm [2] |
| --- | --- | --- |
| GGCGCTGGAAACAGCGTC (.(((((....))))).) | -23 kcal/mol | 65.9 °C |
| GACGACGAAAGTCGGTC ((((((....))).))) | -12.2 kcal/mol | 60.3 °C |
| GTGGTTGGAAACAATCAC (((.(((....))).))) | -36.6 kcal/mol | 47.7 °C |
| GGAGACGAAAGTCCCTCC ((((((....)))..))) | -16.3 kcal/mol | 49.8 °C |
| GAAATGGGAAACCGTTTC ((((.((....)).)))) | -33.4 kcal/mol | 43.6 °C |
| GGAGTACGAAAGTATCC (((.(((....)))))) | -22.7 kcal/mol | 38.5 °C |
| GGATACGGAAACGTGTCC (((.(((....))).))) | -46.1 kcal/mol | 52.7 °C |
| CACCAGAAATGGTG (((((....))))) | -23.4 kcal/mol | 50 °C |
| GGGATCGAAAGATGCCCC ((((((....)))..))) | -15 kcal/mol | 49.2 °C |
| GTGTGCGAAAGCACTCAC ((((((....)))..))) | -8.88 kcal/mol | 41.8 °C |
| GCCCGGCGAAAGCCTGGC (((.(((....))).))) | -25.8 kcal/mol | 64.6 °C |
| GGGCATGGAAACGTGTCC ((.((.(....).)).)) | -29 kcal/mol | 45 °C |
| GATCATTACTATGATC ((((((....)))))) | -41.7 kcal/mol | 48.6 °C |
| GATCTCCAGAGAGATC ((((((....)))))) | -38.8 kcal/mol | 52 °C |
| GCCAAGGGAAACCTTGAC (.(((((....))))).) | -20.6 kcal/mol | 39.6 °C |
| GACCCCGAAAGGGTTGTC ((((((....)))..))) | -14.4 kcal/mol | 43.4 °C |
| GCATGACGAAAGTCTGC (((.(((....)))))) | -29 kcal/mol | 53.9 °C |
| GCGCGACGAAAGTCCCGC (((.(((....))).))) | -42.8 kcal/mol | 57.5 °C |
| GTACCTCGAAAGAGTTAC (((.(((....))).))) | -27.9 kcal/mol | 35.3 °C |
| GCCAGGGCGAAAGCCGGC (((..(((....)))))) | -17.1 kcal/mol | 63.3 °C |
| GTTACCGAAAGGTTAAAC ((((((....)))..))) | -9.83 kcal/mol | 30.6 °C |
| GATCCGGTGCGGATC ((((((...)))))) | -45.2 kcal/mol | 57.5 °C |
| GGGTGAGGAAACTTACCC ((((.((....)).)))) | -35.7 kcal/mol | 47.7 °C |

| Sequence | folding enthalpy [1] | Tm [2] |
| --- | --- | --- |
| GTTACACGAAAGTGGAAC (((.(((....))).))) | -36.7 kcal/mol | 56.7 °C |
| GCGTCGCGAAAGCTATGC ((.(.((....)).).)) | -20.1 kcal/mol | 45 °C |
| GGATACGAAAGTATCTCC ((((((....)))..))) | -13.3 kcal/mol | 46.2 °C |
| GTTATTGCGAAAGCAAAC (((..(((....)))))) | -10.3 kcal/mol | 29.1 °C |
| GATGGTGGAAACATCGTC ((.(.((....)).).)) | -22 kcal/mol | 47.8 °C |
| GTAGTCGAAAGACGCTAC ((((((....)))..))) | -14.2 kcal/mol | 36.1 °C |
| GGAGATGGAAACACCTCC ((((.((....)).)))) | -29.7 kcal/mol | 39.7 °C |
| GTCGCCGGAAACGGTGGC (.(.(((....))).).) | -25.5 kcal/mol | 52.2 °C |
| GCCATCGAAAGATGAGGC ((((((....)))..))) | -18.8 kcal/mol | 46.3 °C |
| GTAGTCGAAAGACAATAC ((((((....)))..))) | -15.2 kcal/mol | 28.3 °C |
| GTGTCGACGAAAGTCCAC (((..(((....)))))) | -17.8 kcal/mol | 37.2 °C |
| GCTGTGGCGAAAGCCAGC (((..(((....)))))) | -13.8 kcal/mol | 52.2 °C |
| GTAGCCGAAAGGCATAC ((((((....))).))) | -11.9 kcal/mol | 43.5 °C |
| AGGGGGAAACCCCT (((((....))))) | -17.5 kcal/mol | 53.5 °C |
| GCCTCTCGAAAGAGGGGC (((.(((....))).))) | -34.1 kcal/mol | 63.2 °C |
| GGGAGTCGAAAGACGCCC (((.(((....))).))) | -30 kcal/mol | 64.3 °C |
| GTATAGGGAAACCCATAC ((((.((....)).)))) | -16.1 kcal/mol | 31.8 °C |
| GATCTCTCCGAGATC ((((((...)))))) | -40.7 kcal/mol | 56.7 °C |
| GTCCGTGGAAACGTGGAC ((((..(....)..)))) | -21.5 kcal/mol | 45.4 °C |
| GTGACCGAAAGGTGGCAC ((((((....)))..))) | -16.3 kcal/mol | 40.7 °C |
| GGAATCGGAAACGATTTC (.(((((....))))).) | -33.3 kcal/mol | 47.9 °C |
| GAACCCCGAAAGGGTTC (((.(((....)))))) | -30.9 kcal/mol | 58.9 °C |
